From ChEMBL document CHEMBL3525950, “Autoinhibition of CYP3A4 leads to important role of CYP2C8 in imatinib metabolism: variability in CYP2C8 activity may alter plasma concentrations and response” (Drug Metab Dispos, 2013)

Tests used:
Cytochrome P450 1A2 [1] = target: T1, Cytochrome P450 1A2 (Homo sapiens, UniProt P05177); test: Activity of human recombinant CYP1A2 in supersomes assessed as intrinsic clearance for enzyme-mediated drug metabolism by LC/MS analysis
T1 sequence (P05177 whole entry): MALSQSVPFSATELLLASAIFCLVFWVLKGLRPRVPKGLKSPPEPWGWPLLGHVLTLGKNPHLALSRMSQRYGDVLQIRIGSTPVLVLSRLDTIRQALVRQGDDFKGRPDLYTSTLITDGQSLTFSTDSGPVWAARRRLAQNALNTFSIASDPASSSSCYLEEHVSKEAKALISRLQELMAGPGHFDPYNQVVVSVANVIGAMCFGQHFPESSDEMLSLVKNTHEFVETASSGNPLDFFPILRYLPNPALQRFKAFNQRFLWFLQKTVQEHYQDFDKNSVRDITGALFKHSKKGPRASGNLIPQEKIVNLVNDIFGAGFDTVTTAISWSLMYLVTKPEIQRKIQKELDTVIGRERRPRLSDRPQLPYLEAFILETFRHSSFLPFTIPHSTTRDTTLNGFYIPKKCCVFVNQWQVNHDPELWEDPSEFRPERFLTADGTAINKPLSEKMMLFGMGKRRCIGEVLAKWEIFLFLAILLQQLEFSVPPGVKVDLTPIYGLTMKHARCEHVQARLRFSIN

Cytochrome P450 2D6 [2] = target: T2, Cytochrome P450 2D6 (Homo sapiens, UniProt P10635); test: Activity of human recombinant CYP2D6 in supersomes assessed as intrinsic clearance for enzyme-mediated drug metabolism by LC/MS analysis
T2 sequence (P10635 whole entry): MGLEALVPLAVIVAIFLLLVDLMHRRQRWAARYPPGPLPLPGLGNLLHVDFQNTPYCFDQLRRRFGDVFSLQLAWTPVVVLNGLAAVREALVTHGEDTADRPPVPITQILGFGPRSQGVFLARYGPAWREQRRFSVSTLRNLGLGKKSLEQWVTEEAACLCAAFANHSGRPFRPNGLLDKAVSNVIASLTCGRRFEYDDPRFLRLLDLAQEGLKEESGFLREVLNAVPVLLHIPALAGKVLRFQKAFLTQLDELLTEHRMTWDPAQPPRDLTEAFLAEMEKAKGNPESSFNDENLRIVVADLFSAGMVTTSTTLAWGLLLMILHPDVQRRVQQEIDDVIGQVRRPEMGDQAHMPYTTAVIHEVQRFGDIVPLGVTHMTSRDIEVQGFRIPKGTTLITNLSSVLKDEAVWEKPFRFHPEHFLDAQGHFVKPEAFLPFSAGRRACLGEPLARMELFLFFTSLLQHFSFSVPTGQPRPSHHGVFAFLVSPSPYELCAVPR

CYP1A2 = test: Fraction unbound in human liver microsomes containing CYP1A2 after 60 mins; type: ADME
CYP2C8 = test: Fraction unbound in human liver microsomes containing CYP2C8 after 60 mins; type: ADME
CYP2D6 = test: Fraction unbound in human liver microsomes containing CYP2D6 after 60 mins; type: ADME
CYP3A4 = test: Fraction unbound in human liver microsomes containing CYP3A4 after 60 mins; type: ADME
CYP3A5 = test: Fraction unbound in human liver microsomes containing CYP3A5 after 60 mins; type: ADME
Cytochrome P450 2C8 [3] = target: T3, Cytochrome P450 2C8 (Homo sapiens, UniProt P10632); test: Activity of human recombinant CYP2C8 in supersomes assessed as enzyme-mediated drug metabolism at 0.05 to 0.1 uM after 30 mins by LC/MS analysis; type: ADME; conditions: 0.5 h
T3 sequence (P10632 whole entry): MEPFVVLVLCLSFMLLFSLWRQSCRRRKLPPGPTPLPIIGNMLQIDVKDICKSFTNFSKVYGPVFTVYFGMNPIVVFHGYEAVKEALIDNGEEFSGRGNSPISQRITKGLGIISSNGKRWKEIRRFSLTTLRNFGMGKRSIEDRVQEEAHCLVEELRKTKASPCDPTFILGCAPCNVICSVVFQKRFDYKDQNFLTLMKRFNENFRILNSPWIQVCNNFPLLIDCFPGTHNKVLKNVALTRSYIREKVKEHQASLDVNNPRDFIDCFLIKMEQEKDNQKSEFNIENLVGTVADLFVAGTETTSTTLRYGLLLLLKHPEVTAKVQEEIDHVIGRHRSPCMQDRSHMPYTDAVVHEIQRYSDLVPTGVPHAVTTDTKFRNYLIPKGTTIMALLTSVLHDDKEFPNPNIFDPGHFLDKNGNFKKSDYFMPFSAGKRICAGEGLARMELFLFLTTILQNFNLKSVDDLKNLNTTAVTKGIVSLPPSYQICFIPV
How it was run: (§1)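 Recombinant P450 (CYP1A2 50, CYP2C8 158, CYP2D6 72, CYP3A4 66, CYP3A5 50 pmol/ml; 0.5 mg/ml protein) incubated with 0.1 µM N-DMI, and also 0.05 µM with CYP2C8/3A4/3A5. Run in 0.1 M sodium phosphate pH 7.4 with 1 mM NADPH at 37°C, in triplicate. N-DMI depletion was followed by LC-MS/MS; k_dep was fitted over 0–30 min and CLint = k_dep/[P450].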

Cytochrome P450 3A4 [4] = target: T4, Cytochrome P450 3A4 (Homo sapiens, UniProt P08684); test: Activity of human recombinant CYP3A4 in supersomes assessed as enzyme-mediated drug metabolism at 0.05 to 0.1 uM after 30 mins by LC/MS analysis; type: ADME; conditions: 0.5 h; how it was run: as §1
T4 sequence (P08684 whole entry): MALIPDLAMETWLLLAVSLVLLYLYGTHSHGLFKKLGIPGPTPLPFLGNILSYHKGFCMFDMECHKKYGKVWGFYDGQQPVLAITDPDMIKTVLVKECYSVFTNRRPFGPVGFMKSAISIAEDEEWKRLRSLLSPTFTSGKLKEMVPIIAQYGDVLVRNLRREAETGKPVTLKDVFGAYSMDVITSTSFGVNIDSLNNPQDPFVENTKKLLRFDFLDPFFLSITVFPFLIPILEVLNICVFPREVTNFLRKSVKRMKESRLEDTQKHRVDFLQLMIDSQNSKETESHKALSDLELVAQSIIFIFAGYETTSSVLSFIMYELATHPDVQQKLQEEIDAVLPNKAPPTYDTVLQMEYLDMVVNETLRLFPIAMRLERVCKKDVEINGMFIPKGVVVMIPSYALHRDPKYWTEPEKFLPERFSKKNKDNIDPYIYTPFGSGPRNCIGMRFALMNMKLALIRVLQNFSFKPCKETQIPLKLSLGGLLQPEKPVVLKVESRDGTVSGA

Cytochrome P450 1A2 [5] = target: T1, Cytochrome P450 1A2; test: Activity of human recombinant CYP1A2 in supersomes assessed as enzyme-mediated drug metabolism at 0.05 to 0.1 uM after 30 mins by LC/MS analysis; type: ADME; conditions: 0.5 h; how it was run: as §1
Cytochrome P450 2D6 [6] = target: T2, Cytochrome P450 2D6; test: Activity of human recombinant CYP2D6 in supersomes assessed as enzyme-mediated drug metabolism at 0.05 to 0.1 uM after 30 mins by LC/MS analysis; type: ADME; conditions: 0.5 h; how it was run: as §1
Cytochrome P450 3A5 [7] = target: T5, Cytochrome P450 3A5 (Homo sapiens, UniProt P20815); test: Activity of human recombinant CYP3A5 in supersomes assessed as enzyme-mediated drug metabolism at 0.05 to 0.1 uM after 30 mins by LC/MS analysis; type: ADME; conditions: 0.5 h; how it was run: as §1
T5 sequence (P20815 whole entry): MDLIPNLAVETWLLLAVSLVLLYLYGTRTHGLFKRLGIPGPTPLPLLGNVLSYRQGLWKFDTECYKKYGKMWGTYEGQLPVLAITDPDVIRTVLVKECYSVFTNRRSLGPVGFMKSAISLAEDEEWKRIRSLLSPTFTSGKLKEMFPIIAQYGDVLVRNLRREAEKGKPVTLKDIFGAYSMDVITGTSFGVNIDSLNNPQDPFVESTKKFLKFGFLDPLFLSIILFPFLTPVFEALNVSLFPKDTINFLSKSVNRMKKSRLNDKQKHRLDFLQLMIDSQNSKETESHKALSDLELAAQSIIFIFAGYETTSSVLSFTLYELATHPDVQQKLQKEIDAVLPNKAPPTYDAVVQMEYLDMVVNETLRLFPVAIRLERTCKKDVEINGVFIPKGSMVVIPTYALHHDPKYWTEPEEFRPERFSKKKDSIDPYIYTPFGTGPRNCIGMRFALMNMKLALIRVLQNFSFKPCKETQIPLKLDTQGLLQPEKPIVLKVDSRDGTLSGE

Cytochrome P450 2C8 [8] = target: T3, Cytochrome P450 2C8; test: Activity of human recombinant CYP2C8 in supersomes assessed as intrinsic clearance for enzyme-mediated drug metabolism by LC/MS analysis; type: ADME
How it was run: (§2)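 N-DMI formation kinetics: imatinib 0.10–320 µM with CYP2C8 (33 pmol/ml, 4 min), CYP3A4 (13 pmol/ml, 3 min) or CYP3A5 (10 pmol/ml, 30 min), 0.1 mg/ml protein. Run in phosphate pH 7.4 with 1 mM NADPH at 37°C, in triplicate, read by LC-MS/MS. Fits used substrate-inhibition (CYP2C8, CYP3A4) or Michaelis–Menten (CYP3A5) models; CLint = Vmax/Km.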

Cytochrome P450 3A4 [9] = target: T4, Cytochrome P450 3A4; test: Activity of human recombinant CYP3A4 in supersomes assessed as intrinsic clearance for enzyme-mediated drug metabolism by LC/MS analysis; type: ADME; how it was run: as §2
Cytochrome P450 3A5 [10] = target: T5, Cytochrome P450 3A5; test: Activity of human recombinant CYP3A5 in supersomes assessed as intrinsic clearance for enzyme-mediated drug metabolism by LC/MS analysis; type: ADME; how it was run: as §2
[11] = Oral bioavailability in chronic myeloid leukemia patient; type: ADME, organism-based; conditions: human, in vivo
[12] = Cmax in chronic myeloid leukemia patient at 400 mg, qd by multiple dose study; type: ADME, organism-based; design: dose 400 mg; conditions: human, in vivo

CL (Cytochrome P450 1A2 [1]) [µL/min]	CL (Cytochrome P450 2D6 [2]) [µL/min]	fraction unbound at 1 h (CYP1A2)	fraction unbound at 1 h (CYP2C8)	fraction unbound at 1 h (CYP2D6)	fraction unbound at 1 h (CYP3A4)	fraction unbound at 1 h (CYP3A5)	Drug metabolism (Cytochrome P450 2C8 [3])	Drug metabolism (Cytochrome P450 3A4 [4])	Drug metabolism (Cytochrome P450 1A2 [5])	Drug metabolism (Cytochrome P450 2D6 [6])	Drug metabolism (Cytochrome P450 3A5 [7])	CL (Cytochrome P450 2C8 [8]) [µL/min]	CL (Cytochrome P450 3A4 [9]) [µL/min]	CL (Cytochrome P450 3A5 [10]) [µL/min]	bioavailability [11] [%]	Cmax [12] [ng/mL]	Structure (SMILES)
0.03	0.05	0.8	0.8	0.8	0.8	0.8	metabolite_detected	metabolite_detected	metabolite_not_detected	metabolite_not_detected	metabolite_not_detected	0.06	0.5	0.09	–	–	CS(=O)(=O)O.Cc1ccc(NC(=O)c2ccc(CN3CCNCC3)cc2)cc1Nc1nccc(-c2cccnc2)n1
–	–	–	–	–	–	–	–	–	–	–	–	–	–	–	> 97	2200	CS(=O)(=O)O.Cc1ccc(NC(=O)c2ccc(CN3CCN(C)CC3)cc2)cc1Nc1nccc(-c2cccnc2)n1 [IMATINIB MESYLATE]
